Measured values reported in article PMC5271563 (ChemMedChem, 2016).
Entries after “also recorded” stand apart in the source; their conditions may differ. One block for each compound: values may come before it.

How the values were obtained:
hCD44(21–178) [1] = target: T1, hCD44(21–178) (Homo sapiens, UniProt P16070); assay: ITC competition; type: binding
hCD44(21–178) [2] = target: T1, hCD44(21–178); assay: NMR binding: 2D [1H,15N]-sofast-HMQC / 1D 1H-aliphatic spectra of 15N-hCD44; conditions: for binding by 2D [1H,15N]-sofast-HMQC: 20 μM 15N-hCD44(21–178)
Procedure, shortened: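 Human CD44 HA-binding domain (Q21–V178) was expressed in E. coli BL21(DE3) gold pLysS in M9 with 15NH4Cl, refolded from urea-solubilised inclusion bodies, and purified as monomer by size exclusion. 2D [1H,15N]-sofast-HMQC (48 scans) and 1D 1H (128 scans) spectra were recorded at 300 K in 50 mM phosphate, 150 mM NaCl, 0.02% NaN3, pH 6.7. Spectra were compared with and without test peptide.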

hCD44(21–178) [3] = target: T1, hCD44(21–178); assay: Isothermal Titration Calorimetry; type: binding; conditions: 23°C, pH 6.7, 5% DMSO
hCD44(21–178) [4] = target: T1, hCD44(21–178); assay: Saturation Transfer Difference; type: binding; conditions: saturating for 2 seconds at −0.28 ppm
Procedure, shortened: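 STD spectra used 128 scans, with 2 s saturation on-resonance at −0.28 ppm and off-resonance reference at −10 ppm. Samples contained hCD44(21–178) and test ligand, with HA8 as positive control. Conditions: 300 K in 50 mM phosphate, 150 mM NaCl, 0.02% NaN3, pH 6.7, on a 600 or 700 MHz spectrometer with cryoprobe.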

[5] = Solubility under binding study conditions; type: physicochemical; conditions: under the binding study conditions
DF1485 antibody = assay: 2D [1H,13C]-HSQC of 13C-A6 peptide with antibody; type: binding, mouse; conditions: 5 μM 13C-A6 peptide, 4 μM DF1485
Procedure, shortened: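 Test peptide carries a 13C-labelled N-acetyl methyl. 2D [1H,13C]-HSQC spectra were recorded without and with the mouse anti-CD44 monoclonal antibody DF1485 ([…]), using 64 scans and 4096 × 128 complex points. Conditions: 300 K, 600 or 700 MHz with cryoprobe, 50 mM phosphate, 150 mM NaCl, 0.02% NaN3, pH 6.7. Read-out was broadening or chemical shift change of the methyl signal.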

hCD44(21–178) [6] = target: T1, hCD44(21–178); assay: NMR displacement / ternary binding experiments by 2D [1H,15N]-sofast-HMQC

T1 sequence (P16070 21-178): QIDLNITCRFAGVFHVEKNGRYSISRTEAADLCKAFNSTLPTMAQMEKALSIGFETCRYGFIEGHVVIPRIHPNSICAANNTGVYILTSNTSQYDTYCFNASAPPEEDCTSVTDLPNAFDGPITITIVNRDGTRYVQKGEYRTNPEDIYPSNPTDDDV

- ΔH of HA8 binding in presence of compound 3 (ITC) (hCD44(21–178) [1]; 750-fold molar excess (55 mM) compound 3): -0.83 kcal/mol
- Kd of HA8 in presence of compound 3 (ITC) (hCD44(21–178) [1]; hCD44(21–178) incubated with 750-fold molar excess (55 mM) compound 3, titrated with 1.6 mM HA8, 23°C, pH 6.7, 5% DMSO): 37.5 µM
- chemical shift perturbations in 2D [1H,15N]-sofast-HMQC (hCD44(21–178) [2]; 20 μM hCD44(21–178), 220 μM HA8, 300 K, pH 6.7): widespread perturbations
- enthalpy of binding ΔH (ITC) (hCD44(21–178) [3]; hCD44 73 μM titrated with 1.6 mM HA8): -0.7 kcal/mol
- STD effect (hCD44(21–178) [4]): significant STD effect
Compound: CC(=O)N[C@H]1[C@H](O[C@H]2[C@H](O)[C@@H](O)[C@H](O[C@H]3[C@H](O)[C@@H](CO)O[C@@H](O[C@H]4[C@H](O)[C@@H](O)[C@H](O[C@H]5[C@H](O)[C@@H](CO)O[C@@H](O[C@H]6[C@H](O)[C@@H](O)[C@H](O[C@H]7[C@H](O)[C@@H](CO)OC(O)[C@@H]7NC(C)=O)O[C@@H]6C(=O)O)[C@@H]5NC(C)=O)O[C@@H]4C(=O)O)[C@@H]3NC(C)=O)O[C@@H]2C(=O)O)O[C@H](CO)[C@@H](O)[C@@H]1O[C@@H]1O[C@H](C(=O)O)[C@@H](O)[C@H](O)[C@H]1O (stereo partly drawn) [HA8, [GlcNAc-GlcUA]4]

- binding by 2D [1H,15N]-sofast-HMQC (hCD44(21–178) [2]; 200 μM A5G27): no evidence of binding
Compound: H-RLVSYNGIIFFLK-NH2 [A5G27]
- solubility [5]: limited solubility; also recorded: fairly low solubility

- binding by 2D [1H,15N]-sofast-HMQC (hCD44(21–178) [2]; 400 μM peptide): no significant binding
Compound: Ac-SRPQGPFL-NH2

Compound: Ac-KPSSPPEE-NH2 [A6 Peptide]
- interaction between 13C-A6 peptide and DF1485 antibody (DF1485 antibody): no appreciable binding
- binding by 2D [1H,15N]-sofast-HMQC (hCD44(21–178) [2]; 500 μM A6 peptide, pH 6.7, listed as A6): could not observe any significant binding
- binding by 2D [1H,15N]-sofast-HMQC (hCD44(21–178) [2]; 500 μM A6 peptide, pH 6.7, listed as A6-peptide): absence of appreciable binding
- binding by 2D [1H,15N]-sofast-HMQC (hCD44(21–178) [2]; 500 μM A6 peptide, pH 6.7, listed as A6 peptide): No appreciable binding
- direct interaction by ITC (hCD44(21–178) [3]; hCD44 73 μM titrated with 1 mM A6 peptide): absence of direct interactions
- displacement of DF1485 antibody from hCD44(21–178) (hCD44(21–178) [6]; 10 μM 15N-hCD44(21–178), 10 μM DF1485, addition of 500 μM A6 peptide): not displaced
- binding to hCD44 in complex with HA8 (hCD44(21–178) [6]; A6, 15N-labeled hCD44(21–178)): did not observe significant binding
